Measured values gathered from unrelated publications.
Protocols differ between the studies behind these lines.
Target: Histamine H3 receptor (HRH3, Homo sapiens, UniProt Q9Y5N1)

CN(CCN1CCC(OC(=O)Nc2ccccc2-c2ccccc2)CC1)C(=O)c1ccc(CN2CCC(C(N)=O)CC2)cc1 — inhibition (ligand displacement, radioligand; 1 µM): 72%
O=C(Nc1cccnn1)N1CCN([C@@H]2CCOc3cc(C(F)(F)F)ccc32)CC1 — inhibition (cell-free assay; 20 µM): 11%
C[C@H](C(=O)N[C@H]1COc2ccccc2[C@@H]1S(C)(=O)=O)c1ccc(F)cc1 — inhibition (cell-free assay; 10 µM): 1%
COCc1c(-c2cc3cc(C)cc(OC)c3s2)c2c(N)ncnn2c1CN1CCNC(=O)C1 — inhibition (ligand displacement, radioligand; 10 µM): -8%
N#CC1(c2ccccn2)CCN(Cc2cc(C(=O)O)c(=O)n3ccccc23)CC1 — inhibition (cell-free assay; 10 µM): 4.08%
c1ccc(C(NCCNC(c2ccccc2)c2ccccc2)c2ccccc2)cc1 — inhibition (cell-free assay; 10 µM): 1%
Cc1c(N2CCNCC2)nc2ccc(Br)cc2c1C(=O)NC[C@H](CCC(=O)O)c1ccccc1Cl — inhibition (ligand displacement; 10 µM): 16.9%
CC(C)N1CCC[C@H]1CNC(=O)c1cn(C2CCCC2)c(=O)c2c1c1ccccc1n2C — inhibition (ligand displacement, radioligand; 10 µM): 26%
